Measurements from different studies.
Protocols differ between the studies behind these lines.
FGFR2: Fibroblast growth factor receptor 2 (FGFR2, Homo sapiens, UniProt P21802)
FGFR2 N549H: Fibroblast growth factor receptor 2 (FGFR2, Homo sapiens, UniProt P21802, N549H)

Compound	target	assay	setting	endpoint	value
Cc1sc(C(=O)NC2COC2)cc1-n1cc(NC(=O)Nc2c(F)cccc2Cl)cn1	FGFR2	enzyme activity, inhibitor	10 µM	remaining activity	105%
C[C@@]1(Cc2ccc(C#N)cc2)C(=O)N(c2cc(Cl)cc(Cl)c2)c2ncc(C(=O)NC3(c4nc(C5CCC5)no4)CC3)n21	FGFR2	cell-free assay, competition with immobilised ligand	1 µM	remaining binding	100%
Cc1cc(NC(=O)c2cccc3cc(-c4cccc5[nH]nc(N)c45)ccc23)ccc1F	FGFR2	enzyme activity, inhibitor	0.1 µM	activity vs control	98%
COc1cc(Cl)c(C(=O)N[C@@H](CN[C@H]2CC[C@@H](N)CC2)Cc2ccc(C#N)cc2)cc1-c1ccc(CN[C@H](C)c2ccc(C)cc2)o1	FGFR2	enzyme activity, inhibitor	1 µM	remaining activity	102%
Nc1ncnc2occ(-c3ccc(NC(=O)Nc4cc(C(F)(F)F)ccc4F)cc3)c12	FGFR2	cell-free assay	20 µM	remaining signal	0%
Cc1cnc(NC2CCOCC2)nc1-n1cnc(C(=O)NC(CN)c2cc(F)cc(Cl)c2)c1 (centres unmarked)	FGFR2 N549H	enzyme activity, inhibitor, radiometric	1 µM	remaining activity	99%
COc1cc2c(N3CCN(C(=O)Nc4ccc(OC(C)C)cc4)CC3)ncnc2cc1OCCCN1CCCCC1	FGFR2	cell-free assay	0.5 µM	remaining signal	99.8%
CCN(CC)CCNC(=O)c1c(C)[nH]c(/C=C2\C(=O)Nc3ccc(F)cc32)c1C	FGFR2	enzyme activity, inhibitor	10 µM	inhibition	94%
CO[C@@H](C)c1c(Nc2ccc([C@H](N(C)C(=O)C3CCS(=O)(=O)CC3)C(F)(F)F)cc2)cnc2cc(Cl)nn12	FGFR2	cell-free assay, competition with immobilised ligand	1 µM	remaining binding	91%
CC(C)(C)c1nc2c(s1)c1nc(N)ncc1c1ccc(NS(=O)(=O)c3c(F)cccc3F)c(F)c12	FGFR2	enzyme activity, inhibitor, radiometric	1 µM	remaining activity	91%
COc1cc(-c2cn(C3CCc4c(F)cccc4N(CC(F)(F)F)C3=O)nn2)ccc1-n1cnc(C)c1 (centres unmarked)	FGFR2	cell-free assay, competition with immobilised ligand	1 µM	remaining binding	100%
O=C1NC(=O)c2cc(Nc3ccc(F)cc3)c(Nc3ccc(F)cc3)cc21	FGFR2	cell-free assay	0.5 µM	remaining signal	102%
Cc1ccc(Nc2nccc(N(C)c3ccc4c(C)n(C)nc4c3)n2)cc1S(N)(=O)=O	FGFR2	enzyme activity, inhibitor	0.3 µM	inhibition	92%
Cc1ccc(NC(=O)c2ccc(CN3CCN(C)CC3)cc2)cc1Nc1nc(-c2cccnc2)cs1	FGFR2	cell-free assay	0.5 µM	remaining signal	100%
Cc1ccc(NC(=O)c2ccc(C)c(C(F)(F)F)c2)cc1C#Cc1nn(C2CCC(O)CC2)c2ncnc(N)c12 (centres unmarked)	FGFR2 N549H	cell-free assay	10 µM	remaining signal	-1%
CN(C)C1CCN(CC#Cc2nn(C3CCCC3)c3nc(NCc4ccccc4)ncc23)C1 (centres unmarked)	FGFR2	enzyme activity, inhibitor, FRET	1 µM	inhibition	8%
C[C@H](c1ccnc(Nc2nc3ccc(-c4cc(N(C)C)ncn4)cc3[nH]2)c1)N1CCN(C(=O)CC(F)(F)F)CC1	FGFR2	cell-free assay, competition with immobilised ligand	0.1 µM	remaining binding	100%
O=C1Nc2ccc(Cl)cc2C1=Cc1cc(Cl)c(O)c(Cl)c1	FGFR2	cell-free assay	0.5 µM	remaining signal	92%
Cc1nc(C2CCN(C(=O)c3ccc(OC(F)(F)F)cc3N)CC2)c2ncc(N3CCN(C)CC3)cc2n1	FGFR2	cell-free assay, competition with immobilised ligand	1 µM	remaining binding	100%
CNC(=O)c1cc(Oc2ccc(NC(=O)Nc3ccc(Cl)c(C(F)(F)F)c3)cc2)ccn1	FGFR2	enzyme activity, inhibitor	10 µM	inhibition	98%
Cc1noc([C@H]2C[C@@H](c3ccc(C(F)(F)F)cc3)CN(C(=O)N3CCS(=O)(=O)C3)C2)n1	FGFR2	cell-free assay, competition with immobilised ligand	1 µM	remaining binding	85%
CCCOc1ccc(OC)c(F)c1C(=O)c1ccc(C(=O)N[C@@H]2CNC[C@H]2NC(=O)c2ccc3[nH]ncc3c2)cc1	FGFR2	enzyme activity, inhibitor	10 µM	remaining activity	70%
C[C@@H]1CN(c2cc(-c3n[nH]c4ccc(OC5(C)CC5)cc34)ncn2)C[C@H](C)O1	FGFR2	cell-free assay, competition with immobilised ligand	0.1 µM	remaining binding	96%
N#CCCc1ccc2c(c1)-c1[nH]c3ccc([N+](=O)[O-])cc3c1CC(=O)N2	FGFR2	cell-free assay	0.5 µM	remaining signal	93.2%
O=C(Nc1cccnn1)N1CCC(=Cc2cccc(Oc3ccc(C(F)(F)F)cn3)c2)CC1	FGFR2	cell-free assay, competition with immobilised ligand	1 µM	remaining binding	96%
CCN(CC)c1ccc(C2=NNC(=O)CC2C)cc1[N+](=O)[O-] (centres unmarked)	FGFR2	enzyme activity, inhibitor	10 µM	remaining activity	115%
